Results collected from several papers.

SMILES	test system	conditions	Cmax
COc1cc2c3c(n(CCCN4CCOCC4)c(=O)c2cc1OC)-c1cc2c(cc1C3=O)OCO2	female Fischer 344 rat, plasma	intravenous, 12 mg/m², single dose	301 ng/mL
COc1ccc2c(=O)n(C)c(-c3ccccc3)nc2c1	male Sprague-Dawley rat, plasma	intravenous, 2 mg/kg	2130 ng/mL
CCc1cc(C(=O)NC)c2nccc(N3CCc4c(cc(Cn5ccnc5)cc4-c4cn(C)nc4C(F)(F)F)C3=O)c2c1	male Sprague-Dawley rat, plasma	oral, 50 mg/kg, single dose	6170 ng/mL
COCc1nn(Cc2ccc(Cn3ccccc3=O)cc2)cc1C(=O)NCc1nccc(OC)c1F	male Sprague-Dawley rat, plasma	oral, 10 mg/kg	1940 ng/mL
O=C(Nc1cc(F)c(F)c(F)c1)c1ccc(F)c(S(=O)(=O)NCc2cccc(B(O)O)c2)c1	male Sprague-Dawley rat, plasma	intravenous, 2 mg/kg	460 ng/mL
Cc1noc(-c2cc3cc(-c4nc(C(=O)NCc5ccncc5)[nH]c4C)ccc3[nH]2)n1	Sprague-Dawley rat, plasma	oral, 10 mg/kg, suspension	2200 nM
C#Cc1cccc(Nc2ncnc3cc(OCCOC)c(OCCOC)cc23)c1	male Sprague-Dawley rat, plasma	oral, 12 mg/kg, single dose	1580 ng/mL
Oc1c(Br)cc(Cl)c2cccnc12	Sprague-Dawley rat, plasma	oral, 20 mg/kg	1700 ng/mL
N#Cc1[nH]nnc1-c1cc(Cl)cc(/C=C/c2cccc(C(F)(F)F)c2)c1	male Sprague-Dawley rat, plasma	oral, 10 mg/kg	2670 ng/mL
CC(C)OC(=O)NC1CCN(Cc2cc(Cl)c3cccnc3c2O)CC1	rat, blood	intraperitoneal, 30 mg/kg	200 nM
CCc1nc(C(N)=O)c(Nc2ccc(N3CCC(N4CCN(C)CC4)CC3)c(OC)c2)nc1NC1CCOCC1	male Sprague-Dawley rat, plasma	oral, 10 mg/kg	341 ng/mL
CNCc1cc(-c2ccccc2F)n(S(=O)(=O)c2cccnc2)c1	male Sprague-Dawley rat, plasma	oral, 10 mg/kg	140 ng/mL
COc1nc(-c2cc(C)c(N[C@@H](C)c3cc(F)cc(F)c3)nn2)ccc1-n1cnc(C)c1	male Sprague-Dawley rat, plasma	oral, 5 mg/kg, single dose	3240 ng/mL
COc1ccc(C(C)=O)c(O)c1	male Sprague-Dawley rat, plasma	oral, 100 mg/kg	8460 ng/mL
CC[C@H](C)[C@H](NC(=O)[C@H](Cc1ccccc1)NC(=O)[C@H](CCC(=O)O)NC(=O)[C@H](CCCNC(=N)N)NC(=O)[C@H](C)NC(=O)[C@H](C)NC(=O)[C@H](CCC(N)=O)NC(=O)[C@H](CCC(=O)O)NC(=O)[C@H](CCC(=O)O)NC(=O)[C@H](CC(C)C)NC(=O)[C@H](Cc1ccc(O)cc1)NC(=O)[C@H](CO)NC(=O)[C@H](CO)NC(=O)[C@@H](NC(=O)[C@H](CC(=O)O)NC(=O)[C@H](CO)NC(=O)[C@@H](NC(=O)[C@H](Cc1ccccc1)NC(=O)[C@@H](NC(=O)CNC(=O)[C@H](CCC(=O)O)NC(=O)[C@H](C)NC(=O)CCc1c[nH]cn1)[C@@H](C)O)[C@@H](C)O)C(C)C)C(=O)N[C@@H](C)C(=O)N[C@@H](Cc1c[nH]c2ccccc12)C(=O)N[C@@H](CC(C)C)C(=O)N[C@H](C(=O)N[C@@H](CCCNC(=N)N)C(=O)NCC(=O)N[C@@H](CCCNC(=N)N)C(=O)N[C@@H](CCCCNC(=O)COCCOCCNC(=O)COCCOCCNC(=O)CC[C@H](NC(=O)CCCCCCCCCCCCCCCCC(=O)O)C(=O)O)C(=O)O)C(C)C	rat, plasma	subcutaneous, 20 nmol/kg	64.2 nM
CNC(=O)c1c(C)oc2cc(Oc3ncnc4cc(OC)c(OC)cc34)ccc12	Sprague-Dawley rat, plasma	oral, 1 mg/kg, single dose	712 ng/mL
Cc1c(-c2ccccc2)cccc1N1C(=O)c2cc(CN[C@H](C(=O)O)C(C)O)c(OCc3cccc(C#N)c3)cc2C1=O (some centres unmarked)	Sprague-Dawley rat, plasma	intravenous, 5 mg/kg	4350 ng/mL
COCc1nn(Cc2ccc(Cn3ccccc3=O)cc2)cc1C(=O)NCc1c(C#N)ccc(OC)c1F	male Sprague-Dawley rat, plasma	oral, 10 mg/kg	360 ng/mL
N#Cc1ccc(Nc2nc(N)cc(Oc3c(F)cc(-c4ccc(C#N)cc4)cc3F)n2)cc1	Sprague-Dawley rat, plasma	intravenous, 1 mg/kg	251 ng/mL
CCOC(=O)[C@@]12C[C@@H]1[C@@H](n1ccc3c(NC)nc(C#Cc4ccc(Cl)s4)nc31)[C@H](O)[C@@H]2O	male Sprague-Dawley rat, plasma	oral, 10 mg/kg	192 ng/mL
C=CC(=O)N1CC2CC(n3nc(-c4ccc(C(=O)Nc5ccccn5)cc4)c4c(N)ncnc43)CC2C1 (centres unmarked)	male Wistar rat, plasma	oral, 300 mg/kg	6140 ng/mL
N#Cc1[nH]nnc1-c1cccc(-c2cc(F)cc(C(F)(F)F)c2)c1	male Sprague-Dawley rat, plasma	oral, 10 mg/kg	5750 ng/mL
COCCOC(=O)C1=C(C)NC(C)=C(C(=O)OC(C)C)C1c1cccc([N+](=O)[O-])c1 (centres unmarked)	male Sprague-Dawley rat, plasma	oral, 12 mg/kg	85 ng/mL
